Data set [1] concerns the target T1, Sialin (Homo sapiens, UniProt Q9NRA2).
T1 sequence (Q9NRA2 whole entry): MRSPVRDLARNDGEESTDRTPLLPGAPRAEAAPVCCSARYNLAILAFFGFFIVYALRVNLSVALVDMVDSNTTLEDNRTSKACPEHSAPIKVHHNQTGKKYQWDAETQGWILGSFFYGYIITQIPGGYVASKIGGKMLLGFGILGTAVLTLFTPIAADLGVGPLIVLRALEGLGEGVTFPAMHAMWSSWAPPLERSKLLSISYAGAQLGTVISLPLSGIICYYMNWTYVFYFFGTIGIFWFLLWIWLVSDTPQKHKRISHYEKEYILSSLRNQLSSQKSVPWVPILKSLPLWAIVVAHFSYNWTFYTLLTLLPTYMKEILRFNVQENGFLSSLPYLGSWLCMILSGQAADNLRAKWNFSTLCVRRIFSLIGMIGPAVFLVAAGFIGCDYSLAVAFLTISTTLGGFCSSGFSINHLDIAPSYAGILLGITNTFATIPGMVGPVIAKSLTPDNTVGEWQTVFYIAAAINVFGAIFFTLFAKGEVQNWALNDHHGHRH
In words: Non-competitive inhibition of human recombinant-Sialin expressed in HEK293 cells assessed as reduction in [3H]Neu5Ac uptake incubated for 15 mins by liquid scintillation counting method. Type of data set: cell-based.

Data set [2] can be described thus: Lipophilicity, log Pof the compound. It is filed as physicochemical. Particulars: octanol/water.
Data set [3] concerns the target T1, Sialin. In words: Inhibition of human recombinant-Sialin expressed in HEK293 cells assessed as reduction in [3H]Neu5Ac uptake at 30 to 300 uM incubated for 15 mins by liquid scintillation counting method. It is filed as cell-based. In outline:
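HEK293 cells expressing EGFP-human sialin L22G/L23G (sorting mutant at the plasma membrane), assayed 2 days after lipofection. Uptake of [3H]Neu5Ac (12.5 nM) over 15 min at room temperature in MES-Na+ pH 5.0 with inhibitor added together with tracer. Cells washed twice ice-cold, radioactivity counted by liquid scintillation. Dose-response run in triplicate, two to three independent experiments.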

Consider 3 compounds from ChEMBL document CHEMBL4627406, “Amino Acids Bearing Aromatic or Heteroaromatic Substituents as a New Class of Ligands for the Lysosomal Sialic Acid Transporter Sialin” (J Med Chem, 2020).

What is called Ki is a measure of affinity in units of concentration, obtained from inhibition or displacement. As usually defined, the logP is the decadic logarithm of the partition coefficient of the neutral form, usually between octanol and water. Broadly, the IC50 is the point on the concentration scale where inhibition reaches its midpoint.

Take `CC(C)C[C@H](NC(=O)OCC1c2ccccc2-c2ccccc21)C(=O)O`: the Ki on Sialin [1] was determined as 10.2 µM. This compound also gave a logP in data set [2] of 4.1. Moreover, on Sialin [3], the IC50 lay in the range of 23.3 to 24 µM.
In data set [2], `CC(C)C[C@H](NC(=O)N1CCCCCC1)C(=O)N[C@H](Cc1cn(C)c2ccccc12)C(=O)N[C@H](Cc1ccccn1)C(=O)O` returned a log partition coefficient (logP) of 2.29. For the same compound, the inhibitory constant (Ki) at Sialin [3] is 20 µM.
Regarding `O=C(N[C@@H](CSCc1cc(=O)oc2cc(O)ccc12)C(=O)O)OCC1c2ccccc2-c2ccccc21`, the inhibition constant (Ki) at Sialin [1] amounted to 7.8 µM. In data set [2], this compound showed a log partition coefficient (logP) of 3.91. Also, the 50% inhibitory concentration (IC50) at Sialin [3] was 2.4 to 2.9 µM.
